In the library only some 1.7% were active in any assay of this set; here they are far more common.
TPT1 inhibitor = Candida albicans TPT1 enzyme inhibitors, primary screen, biochemical, fluorescence polarization; AID 1962, 2009; recombinant caTPT1, FP RNA substrate dephosphorylation; tRNA 2'-phosphotransferase TPT1 (Candida albicans SC5314); inhibition, % at 5 µM; 300,000 tested, 0.81% active;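 active = inhibition above the mean of all tested compounds plus 3 SD, set per screening campaign, cut at about 24% in these data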
IDE cell inh = human IDE inhibitors in live cells, primary screen, fluorescence polarization, HEK cells, FAbetaB substrate; 320,000 tested, 0.41% active; AID 434962, 2010; FAbetaB cleavage; inhibition, % at 5.59 µM;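 active = percent inhibition above the average of all tested compounds plus 3 SD, set per screening campaign, cut at about 16% in these data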;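 note: IDE supplied by intact live HEK cells; FP after avidin binding of uncleaved biotin substrate so inhibition keeps polarization high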
IDE act = human IDE activators in live cells, primary screen, fluorescence polarization, HEK cells, FAbeta-B substrate; activation, % at 5.96 µM; 340,000 tested, 0.073% active; AID 493087, 2011; FAbeta-B cleavage; 0% vehicle, 100% cell-free pure enzyme wells;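 active = activation above the mean of all tested compounds plus 3 SD, set per screening campaign, cut at about 17% in these data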
HNF4A DNA FP = change in binding of human HNF4A to DNA, primary screen, biochemical, fluorescence polarization, FITC-DNA | 360,000 tested, 0.3% active | activity change, % at 10 µM | 1 h; in the data active = activity change above about 30%, passing the limit was not always enough
CSN deneddyl inh = inhibitors of CSN-mediated cullin deneddylation, primary screen, biochemical, fluorescence polarization, uHTS | Purified CSN, SCF-Nedd8-OG deneddylation | inhibition, % at 12.5 µM | 360,000 tested, 0.38% active | AID 651999, 2013;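 active = pattern-corrected inhibition above about 35%, with an unprinted fluorescence ratio check between 0.5 and 1.5, limit read from the data, passing the limit was not always enough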
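Test system: Human Csn5 produced in HEK293T cells | Compound: 12.5 µM single point | Times: 90 min, room temperature | Signal: Fluorescence polarization readout | Read-out basis: % inhibition of substrate cleavage by Csn5 | Controls: no-enzyme wells high, enzyme-with-substrate wells low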
Rpn11 inh = Rpn11 (PSMD14) deubiquitinase inhibitors, primary screen, biochemical, fluorescence polarization, uHTS | 26S proteasome non-ATPase regulatory subunit 14 (Homo sapiens), O00487 | human 26S proteasome, Ub4-pepOG fluorescence polarization; 20S core pre-blocked with epoxomicin | inhibition, % at 20 µM | 360,000 tested, 0.59% active;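 active = inhibition at 20 µM, scaled to each plate's controls, above about 33%, limit read from the data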
Target sequence (O00487 whole entry, looked up): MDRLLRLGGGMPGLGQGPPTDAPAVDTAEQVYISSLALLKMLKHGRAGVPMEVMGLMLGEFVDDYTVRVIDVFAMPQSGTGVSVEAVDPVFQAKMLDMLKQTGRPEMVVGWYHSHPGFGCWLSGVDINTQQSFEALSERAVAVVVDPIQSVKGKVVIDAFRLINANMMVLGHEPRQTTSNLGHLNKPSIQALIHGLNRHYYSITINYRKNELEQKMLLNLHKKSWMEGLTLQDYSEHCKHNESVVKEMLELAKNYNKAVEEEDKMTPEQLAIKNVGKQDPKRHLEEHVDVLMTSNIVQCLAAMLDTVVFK
TPT1 inh confirm = Candida albicans TPT1 inhibitors, confirmation, biochemical, fluorescence polarization, triplicate. AID 2149, 2009. recombinant caTPT1, RNase T1 coupled. shares compounds with TPT1 inhibitor. inhibition, % at 5 µM. 2,400 tested, 74% active;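 active = inhibition above the primary screen limit, the mean inhibition of all tested compounds plus 3 SD, cut at about 25% in these data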
RNase T1 inh = RNase T1 inhibitors, counter-screen for TPT1 inhibitor project, biochemical, fluorescence polarization; shares compounds with TPT1 inhibitor; RNase T1 cleavage, 1536-well; inhibition, % at 5 µM; 2,400 tested, 83% active; AID 2153, 2009;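 active = inhibition above the solvent-only control well mean plus 3 SD, limit set per screening run, cut at about 23% in these data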;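 note: inhibitors block cleavage so intact labeled substrate keeps polarization high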
A number is an active result; . = inactive; / = not tested or not shown.

SMILES	TPT1 inhibitor	IDE cell inh	IDE act	HNF4A DNA FP	CSN deneddyl inh	Rpn11 inh	TPT1 inh confirm	RNase T1 inh
O=C(Cn1cc(/C=N/NC(=O)c2ccccc2Br)c2ccccc21)Nc1ccc(F)cc1	.	.	.	.	.	.	/	/
COc1ccc(NC(=O)C2Cc3c(-c4cccc(NC(C)=O)c4)ccnc3O2)cc1 (stereo not given)	/	/	/	.	.	.	/	/
O=C1N(Cc2ccccc2)c2ccc(Br)cc2[C@]12C[C@H](O)CO2	/	/	/	.	.	/	/	/
CCOc1ccc(C2=C/C(=C/c3cccnc3)C(=O)O2)cc1	83	.	.	.	.	.	69	78
Cc1ccc(CNC(=O)/C(C#N)=C\c2ccc(N(C)C)cc2)cc1	58	.	/	/	/	/	64	80
O=c1c[n+]([O-])c2ccccc2n1OCc1ccccn1	25.8	.	.	.	.	.	.	.
COC(=O)C1(C)NC(c2ccc(Cl)cc2)C2C(=O)N(c3ccccc3)C(=O)C21 (stereo not given)	82	.	.	.	.	.	.	.
CCn1c(C)c(C2=CCN(S(=O)(=O)c3ccccc3)CC2)c2ccccc21	28	.	.	.	.	.	.	29
Cc1sc(NC(=O)c2sc3nc4c(C)cccc4cc3c2N)c(C#N)c1C	25	.	.	.	.	.	30	43
CNC(=S)N/N=C/c1c2ccccc2c(Cl)c2ccccc12	25	.	.	.	.	.	.	24
O=c1c2ccccc2c(/C=N/NS(=O)(=O)c2ccccc2)c(O)n1-c1ccccn1	106	.	.	.	80	/	62	78
Cc1c(/C=N\NC(=O)C2COc3ccccc3O2)c2ccccc2n1C (stereo not given)	51	.	.	.	.	.	.	.
O=C(NCc1cc(Cl)cc(Cl)c1)c1ccc2nc(COCCO)[nH]c2c1	/	/	/	.	.	.	/	/
O=[N+]([O-])c1ccc(N(c2ccccc2)c2ccccc2)cc1	30	.	.	.	.	/	32	46
O=C(N/N=C/c1cc(Cl)cc(Cl)c1O)c1ccncc1	40.0	.	.	.	.	/	37.5	49.4
C[C@@H]1CN([C@H](C)CO)C(=O)CCCn2nncc2CO[C@H]1CN(C)Cc1ccc2c(c1)OCO2	/	/	/	.	.	.	/	/
O=C(NCc1cccc(C(F)(F)F)c1)c1ccc2nc([C@H]3C[C@H](O)[C@@H](CO)O3)[nH]c2c1	/	/	/	.	.	.	/	/
Cc1ccc(S(=O)(=O)NCC(=O)OCC(=O)Nc2ccc3c(c2)OCCO3)cc1	/	.	.	.	.	.	/	/
COc1ccc(N(CC(=O)N/N=C/c2ccc(-c3ccc([N+](=O)[O-])cc3)o2)S(=O)(=O)c2ccc(C)cc2)cc1Cl	43.3	.	.	.	.	.	41.8	50.8
O=[N+]([O-])c1c(Nc2ccccn2)cc(Cl)c2nonc12	128.2	.	.	.	.	/	135.2	130.1
Cc1cc(NC(=O)CSc2ncnc3sccc23)no1	.	.	.	.	.	.	/	/

Bioassay records (PubChem)
